Laboratory results taken from ChEMBL document CHEMBL1800054, “Thiazolides as novel antiviral agents. 1. Inhibition of hepatitis B virus replication” (J Med Chem, 2011).
pEC50: −log10 of the molar value.

Experiments:
[1] = Cytotoxicity against human HepG2(2.2.15) cells after 24 hrs by neutral red dye uptake assay; format: cell-based; conditions: for CC50: hepg2 2.2.15, 24 h; for CC50 at 24 h: HepG2(2.2.15) cells
Summary of the method: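 Confluent chronically HBV-producing 2.2.15 cultures given nine consecutive daily doses of compound; neutral red dye uptake read 24 hr after the last dose.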

Hepatitis B virus [2] = assay: Antiviral activity against Hepatitis B virus infected in human HepG2(2.2.15) cells assessed as decrease in extracellular viral DNA measured 24 hrs after last dose; format: functional, organism-based; conditions: HepG2 2.2.15, 24 h
Summary of the method: (§1)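 Confluent 2.2.15 cells (HepG2 line chronically producing HBV) in 96-well culture; nine consecutive daily doses of compound. HBV DNA (extracellular virion or intracellular replication intermediates) quantified by blot hybridization 24 hr after the last dose. Cytotoxicity measured by neutral red uptake 24 hr after the last dose.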

Hepatitis B virus [3] = assay: Antiviral activity against Hepatitis B virus infected in human HepG2(2.2.15) cells assessed as decrease in intracellular viral DNA measured 24 hrs after last dose; format: functional, organism-based; conditions: HepG2 2.2.15, 24 h; summary of the method: as §1
[4] = Selectivity index, ratio CC50 for human HepG2(2.2.15) cells to EC90 for decrease in intracellular viral DNA in Hepatitis B virus infected human HepG2(2.2.15) cells; format: toxicity, cell-based; conditions: read-out: Selectivity Index
Summary of the method: (§2)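 Ratio of CC50 to EC90 in confluent 2.2.15 cells treated with nine consecutive daily doses. Both read 24 hr after the last dose. CC50 = concentration halving neutral red uptake versus untreated cultures. EC values were run in triplicate.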

[5] = Selectivity index, ratio CC50 for human HepG2(2.2.15) cells to EC90 for decrease in extracellular viral DNA in Hepatitis B virus infected human HepG2(2.2.15) cells; format: toxicity; conditions: read-out: Selectivity Index; summary of the method: as §2
[6] = Metabolic stability in human liver S9 fraction assessed as compound remaining after 60 mins; format: ADME, subcellular; conditions: read-out: Stability
Summary of the method: (§3)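 Incubated 60 minutes with human liver microsomes or S9 fraction; read-out is percent of parent compound remaining.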

[7] = Inhibition of CYP450; format: ADME
Summary of the method: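 Screened for inhibition against a panel of 14 CYP isozymes.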

[8] = Protein binding in plasma; format: ADME, cell-free; conditions: read-out: PPB
Plasma [9] = assay: Metabolic stability in human plasma after 1 hr; format: ADME, cell-free
Summary of the method: (§4)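 Incubated 1 hour in human whole blood or plasma, then stability assessed.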

Blood = assay: Metabolic stability in human blood after 1 hr; format: ADME, tissue-based; summary of the method: as §4
[10] = Metabolic stability in human liver microsomes assessed as compound remaining after 60 mins; format: ADME, Microsome; conditions: read-out: Stability; summary of the method: as §3
Plasma [11] = assay: Protein binding in human plasma; format: ADME, cell-free

SMILES | CC50 [1] | pEC50 (Hepatitis B virus [2]) | EC90 (Hepatitis B virus [2]) | CC50 at 24 h [1] | pEC50 (Hepatitis B virus [3]) | selectivity ratio [4] | selectivity ratio [5] | EC90 (Hepatitis B virus [3]) | remaining at 1 h [6] | inhibition (INH) [7] | fraction unbound [8] | Stability (Plasma [9]) | Stability (Blood) | remaining at 1 h [10] | PPB (Plasma [11])
O=C(Nc1nccs1)c1ccccc1O | 16 µM | < 5.00 | > 10 µM |  |  |  |  |  |  |  |  |  |  |  | 
CS(=O)(=O)c1cnc(NC(=O)c2ccccc2O)s1 |  | < 5.00 | > 10 µM | > 100 µM | < 5.00 |  |  |  |  |  |  |  |  |  | 
O=C(Nc1ncc(Cl)s1)c1ccccc1O | 38 µM | 6.48 | 0.89 µM |  | 6.00 | 13 | 43 | 2.9 µM |  |  |  |  |  |  | 
Cc1ccc(O)c(C(=O)Nc2ncc(Cl)s2)c1 |  | 6.48 | 0.83 µM | 100 µM | 6.05 | > 51 | > 120 | 2 µM | 6% | Not Active | < 0.01 | Stable | Stable | 16% | 
Cc1cccc(C(=O)Nc2ncc(Cl)s2)c1O | 100 µM | < 5.00 | > 10 µM |  | < 5.00 |  |  | > 10 µM |  |  |  |  |  |  | 
Cc1ccc(C(=O)Nc2ncc(Cl)s2)c(O)c1 |  | 6.00 | 3.3 µM | 100 µM | 5.57 | > 16 | > 30 | 6.3 µM |  |  |  |  |  |  | 
Cc1cccc(C(=O)Nc2ncc(Br)s2)c1O |  | 5.46 | 9 µM | > 100 µM | 5.12 | > 4.5 | > 11 | 22 µM |  |  |  |  |  |  | 
O=C(Nc1ncc(Br)s1)c1ccccc1O |  | 5.92 | 4 µM | > 100 µM | 5.54 | > 12 | > 25 | 8.7 µM |  |  |  |  |  |  | 
O=C(Nc1ncc(F)s1)c1ccccc1O | 51 µM | 5.51 | 12 µM |  |  |  | 4.3 |  |  |  |  |  |  |  | 
O=C(Nc1ncc(Br)s1)c1cccc(Cl)c1O | 30 µM | 6.49 | 2 µM |  | 6.23 | 7.7 | 15 | 3.9 µM |  |  |  |  |  |  | 
O=C(Nc1ncc(Br)s1)c1ccc(F)cc1O | 12 µM | 5.68 | 5.6 µM |  |  |  | 2.1 |  |  |  |  |  |  |  | 
O=C(Nc1ncc(Br)s1)c1cc(Cl)ccc1O | 45 µM | 6.68 | 1.1 µM |  | 5.46 | 4.1 | 41 | 11 µM |  |  |  |  |  |  | 
O=C(Nc1ncc(-c2ccc(Cl)cc2)s1)c1ccccc1O |  | < 5.00 | > 10 µM | > 100 µM | < 5.00 |  |  | > 10 µM |  |  |  |  |  |  | 
Cc1cccc(C(=O)Nc2nc(-c3ccccc3)cs2)c1O |  | 6.66 | 0.73 µM | > 100 µM | 5.11 | 3.3 | > 137 | 30 µM |  |  |  |  |  |  | 
O=C(Nc1nc(-c2ccccc2)cs1)c1cccc(Cl)c1O |  | 6.82 | 0.6 µM | > 100 µM |  |  | > 166 |  |  |  |  |  |  |  | 
CC(=O)Nc1cnc(NC(=O)c2ccccc2O)s1 |  | < 5.00 | > 10 µM | > 100 µM | < 5.00 |  |  | > 10 µM |  |  |  |  |  |  | 
CS(=O)(=O)c1csc(NC(=O)c2ccccc2O)n1 |  | < 5.00 | > 10 µM | > 100 µM |  |  |  |  |  |  |  |  |  |  | 

SMILES | CC50 [1] | pEC50 (Hepatitis B virus [2]) | EC90 (Hepatitis B virus [2]) | CC50 at 24 h [1] | pEC50 (Hepatitis B virus [3]) | selectivity ratio [4] | selectivity ratio [5] | EC90 (Hepatitis B virus [3]) | remaining at 1 h [6] | inhibition (INH) [7] | fraction unbound [8] | Stability (Plasma [9]) | Stability (Blood) | remaining at 1 h [10] | PPB (Plasma [11])
N#Cc1cnc(NC(=O)c2ccccc2O)s1 |  | 5.49 | 9.4 µM | > 100 µM | 5.26 | > 7.1 | > 11 | 14 µM |  |  |  |  |  |  | 
COC(=O)c1cnc(NC(=O)c2ccccc2O)s1 | 15 µM | < 5.00 | > 10 µM |  |  |  |  |  |  |  |  |  |  |  | 
O=C(Nc1ncc(C(F)(F)F)s1)c1ccccc1O |  | 5.42 | 11 µM | > 100 µM | 5.04 | > 3.7 | > 9.1 | 27 µM |  |  |  |  |  |  | 
CCOC(=O)Oc1ccccc1C(=O)Nc1ncc([N+](=O)[O-])s1 | 9.9 µM | 6.68 | 0.69 µM |  | 6.27 | 5.5 | 13 | 1.8 µM |  |  |  |  |  |  | 
CC(C)c1cnc(NC(=O)c2ccccc2O)s1 |  | < 5.00 | > 10 µM | > 100 µM | < 5.00 |  |  | > 10 µM |  |  |  |  |  |  | 
CC(=O)Oc1ccccc1C(=O)Nc1ccc(Br)cc1 |  | 6.12 | 3 µM | > 100 µM | 5.68 | > 15 | > 33 | 6.8 µM |  |  |  |  |  |  | 
Cc1cc([N+](=O)[O-])c(Cl)cc1NC(=O)c1ccccc1O | 89 µM | 6.55 | 0.73 µM |  | 6.18 | 52 | 122 | 1.7 µM |  |  |  |  |  |  | 
CC(=O)Oc1ccccc1C(=O)Nc1cc(C(F)(F)F)cc(C(F)(F)F)c1 |  | 5.42 | 14 µM | > 100 µM |  |  | > 7.1 |  |  |  |  |  |  |  | 
CC(=O)Oc1ccccc1C(=O)Nc1ccc(I)cc1 |  | 6.70 | 1.2 µM | > 100 µM | 6.14 | > 30 | > 83 | 3.3 µM |  |  |  |  |  |  | 
O=C(Nc1ccc([N+](=O)[O-])cc1)c1ccccc1O |  | < 5.00 | > 10 µM | > 100 µM |  |  |  |  |  |  |  |  |  |  | 
CC(=O)Oc1ccccc1C(=O)Nc1ccc(Cl)cc1 |  | 5.46 | 9.7 µM | > 100 µM |  |  | 11 |  |  |  |  |  |  |  | 
O=C(Nc1ccc(Cl)cc1)c1ccccc1O |  | < 5.00 | > 10 µM | > 100 µM |  |  |  |  |  |  |  |  |  |  | 
O=C(Nc1cc(C(F)(F)F)ccc1Cl)c1ccccc1O |  | 5.43 | 13 µM | > 100 µM |  |  |  |  |  |  |  |  |  |  | 
O=C(Nc1nc(-c2ccccc2)cs1)c1ccccc1O | 22 µM | 5.25 | 21 µM |  |  |  | 1 |  |  |  |  |  |  |  | 
O=C(Nc1ccc([N+](=O)[O-])cc1Cl)c1cc(Cl)ccc1O [NICLOSAMIDE] |  |  | > 10 µM | > 100 µM |  |  |  |  |  |  |  |  |  |  | 
O=C(Nc1ncc([N+](=O)[O-])s1)c1ccccc1O [TIZOXANIDE] |  | 6.82 | 0.58 µM | > 100 µM | 6.34 | > 83 | > 172 | 1.2 µM |  |  |  |  |  |  | > 95%
